ChEMBL document CHEMBL2062366, “Synthesis and biological evaluation of purpurealidin E-derived marine sponge metabolites: aplysamine-2, aplyzanzine A, and suberedamines A and B” (2012)
Values after ≈ are worked out from the molar mass of the structure shown. Active and inactive are the calls of the source. The calls are words filed in the database; no cut-off is given here.

Experiments:
Assay type in all cases: functional
Bacillus subtilis = test: Antibacterial activity against Bacillus subtilis NCTC 9372 after 24 hrs; conditions: NCTC 9372, 24 h
In short: (§1)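 Agar dilution in Isosensitest agar at final compound levels of 128–1 μg/mL, from 10 mg/mL DMSO stocks. Solvent-only control plates covered the same DMSO range. Strains were pre-grown overnight on Columbia agar at 37 °C and multipoint-inoculated at 10 000 cfu/spot. Plates were read after 24 h at 37 °C. MIC was taken as the lowest concentration giving no visible growth, with tests repeated on a separate occasion.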

Enterococcus faecalis = test: Antibacterial activity against Enterococcus faecalis NCTC 775 after 24 hrs; conditions: NCTC 775, 24 h; in short: as §1
Enterococcus faecium = test: Antibacterial activity against Enterococcus faecium NCTC 7171 after 24 hrs; conditions: NCTC 7171, 24 h; in short: as §1
Listeria monocytogenes = test: Antibacterial activity against Listeria monocytogenes NCTC 11994 after 24 hrs; conditions: NCTC 11994, 24 h; in short: as §1
[1] = tested on: Staphylococcus epidermidis; test: Antibacterial activity against Staphylococcus epidermidis NCTC 11047 after 24 hrs; conditions: NCTC 11047, 24 h; in short: as §1
Staphylococcus aureus [2] = test: Antibacterial activity against Staphylococcus aureus NCTC 6571 after 24 hrs; conditions: NCTC 6571, 24 h
In short: (§2)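 Agar dilution on Isosensitest agar with final 128−1 μg/mL compound from DMSO solution; DMSO-only control plates. Strains pre-grown overnight on Columbia agar at 37 °C, suspended in sterile water, diluted to give 10 000 cfu per spot. Incubated 37 °C, 24 h. MIC = lowest concentration completely inhibiting visible growth; repeated on a separate occasion.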

Staphylococcus aureus [3] = test: Antibacterial activity against methicillin-resistant Staphylococcus aureus NCTC 11939 after 24 hrs; conditions: NCTC 11939, 24 h; in short: as §2
Streptococcus pyogenes = test: Antibacterial activity against Streptococcus pyogenes NCTC 8306 after 24 hrs; conditions: NCTC 8306, 24 h; in short: as §1
[4] = tested on: Mycobacterium tuberculosis; test: Antimycobacterial activity against Mycobacterium tuberculosis H37Rv after 2 weeks by spot culture growth inhibition assay
In short: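 H37Rv grown as standing culture in 7H9 + 10% ADC + 0.05% Tween-80 to McFarland 1, checked for contamination on blood agar. Culture diluted to 10³ cfu/mL; 10 μL spotted onto 7H10 agar + 10% OADC with compound, 37 °C, 2 weeks. Controls: DMSO (negative), isoniazid (positive). MIC = lowest concentration with no growth.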

K562 = test: Growth inhibition of human K562 cells after 48 hrs by sulforhodamine B assay; conditions: K562, 48 h, pooled result: one value given for 6 cell lines, strains, targets or settings
In short: (§3)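 Run at the NCI Developmental Therapeutics Program under the standard DTP NCI60 protocol. Total cell protein was measured by sulforhodamine B staining at time 0 and after 48 h exposure. GI50, the concentration giving a 50% reduction of growth, was estimated from dose–response curves.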

Escherichia coli = test: Antibacterial activity against Escherichia coli NCTC 10418 after 24 hrs; conditions: NCTC 10418, 24 h; in short: as §1
Candida albicans = test: Antifungal activity against Candida albicans ATCC 90028 after 24 hrs; conditions: ATCC 90028, 24 h; in short: as §1
Nakaseomyces glabratus = test: Antifungal activity against Candida glabrata NCPF 9725 after 24 hrs; conditions: NCPF 9725, 24 h; in short: as §1
[5] = Growth inhibition of human NCI60 cells after 48 hrs by sulforhodamine B assay; conditions: NCI60, 48 h; in short: as §3

Structure (SMILES) | MIC (Bacillus subtilis) | MIC (Enterococcus faecium) | MIC (Listeria monocytogenes) | MIC [1] | MIC (Staphylococcus aureus [2]) | MIC (Staphylococcus aureus [3]) | MIC (Streptococcus pyogenes) | MIC ([4]; 336 h) | also measured
COc1ccc(C/C(=N\O)C(=O)NCCc2cc(Br)c(OCCCN(C)C)c(Br)c2)cc1Br | 32 µg/mL (≈ 49.2 µM) | 64 µg/mL (≈ 98.4 µM) | 64 µg/mL (≈ 98.4 µM) | 64 µg/mL (≈ 98.4 µM) | 32 µg/mL (≈ 49.2 µM) | 64 µg/mL (≈ 98.4 µM) | 32 µg/mL (≈ 49.2 µM) | 25 µg/mL (≈ 38.4 µM) | MIC (Enterococcus faecalis): 64 µg/mL (≈ 98.4 µM)
CN[C@@H](Cc1cc(Br)c(OC)c(Br)c1)C(=O)NCCc1cc(Br)c(OCCCN(C)C)c(Br)c1 |  |  |  |  |  |  |  |  | GI50 (K562; read-out: GI50): 2.17 µM; GI50 (K562; read-out: pGI50 (converted)): 4.79 µM
CN(C)CCCOc1c(Br)cc(CCN)cc1Br |  |  |  |  |  |  |  |  | MIC [4]: inactive
CNC(Cc1cc(Br)c(OC)c(Br)c1)C(=O)NCCCOc1c(Br)cc(CCN(C)C)cc1Br.Cl (centres undefined) [ANOMOIAN A] | 32 µg/mL | 64 µg/mL | 64 µg/mL | 64 µg/mL | 64 µg/mL | 64 µg/mL | 64 µg/mL | 25 µg/mL | MIC (Escherichia coli): 64 µg/mL
COc1c(Br)cc(C[C@@H](C(=O)NCCc2cc(Br)c(OCCCN(C)C)c(Br)c2)N(C)C)cc1Br [APLYZANZINE A] | 16 µg/mL (≈ 21.5 µM) | 32 µg/mL (≈ 43.1 µM) | 32 µg/mL (≈ 43.1 µM) | 16 µg/mL (≈ 21.5 µM) | 32 µg/mL (≈ 43.1 µM) | 32 µg/mL (≈ 43.1 µM) | 16 µg/mL (≈ 21.5 µM) | 25 µg/mL (≈ 33.6 µM) | MIC (Escherichia coli): 32 µg/mL (≈ 43.1 µM); MIC (Enterococcus faecalis): 32 µg/mL (≈ 43.1 µM); MIC (Candida albicans): 64 µg/mL (≈ 86.1 µM); MIC (Nakaseomyces glabratus): 64 µg/mL (≈ 86.1 µM)
COc1ccc(C[C@H](N)C(=O)NCCc2cc(Br)c(OCCCN(C)C)c(Br)c2)cc1Br [SUBEREDAMINE A] | 64 µg/mL (≈ 101 µM) |  |  | 64 µg/mL (≈ 101 µM) |  |  |  | 50 µg/mL (≈ 78.6 µM) | 
CN[C@@H](Cc1ccc(OC)c(Br)c1)C(=O)NCCc1cc(Br)c(OCCCN(C)C)c(Br)c1 [SUBEREDAMINE B] |  |  |  |  |  |  |  | 40 µg/mL (≈ 61.5 µM) | GI50 ([5]; read-out: GI50): 5.47 µM; GI50 ([5]; read-out: pGI50 (converted)): 4.79 µM
